Experimental data of several laboratories.
Lines come from different studies, so protocols differ.
Target: Serine/threonine-protein kinase ULK1 (ULK1, Homo sapiens, UniProt O75385)
Effect on: enzyme activity
Action: inhibitor
Sequence (O75385 1-1050, as in one of the studies): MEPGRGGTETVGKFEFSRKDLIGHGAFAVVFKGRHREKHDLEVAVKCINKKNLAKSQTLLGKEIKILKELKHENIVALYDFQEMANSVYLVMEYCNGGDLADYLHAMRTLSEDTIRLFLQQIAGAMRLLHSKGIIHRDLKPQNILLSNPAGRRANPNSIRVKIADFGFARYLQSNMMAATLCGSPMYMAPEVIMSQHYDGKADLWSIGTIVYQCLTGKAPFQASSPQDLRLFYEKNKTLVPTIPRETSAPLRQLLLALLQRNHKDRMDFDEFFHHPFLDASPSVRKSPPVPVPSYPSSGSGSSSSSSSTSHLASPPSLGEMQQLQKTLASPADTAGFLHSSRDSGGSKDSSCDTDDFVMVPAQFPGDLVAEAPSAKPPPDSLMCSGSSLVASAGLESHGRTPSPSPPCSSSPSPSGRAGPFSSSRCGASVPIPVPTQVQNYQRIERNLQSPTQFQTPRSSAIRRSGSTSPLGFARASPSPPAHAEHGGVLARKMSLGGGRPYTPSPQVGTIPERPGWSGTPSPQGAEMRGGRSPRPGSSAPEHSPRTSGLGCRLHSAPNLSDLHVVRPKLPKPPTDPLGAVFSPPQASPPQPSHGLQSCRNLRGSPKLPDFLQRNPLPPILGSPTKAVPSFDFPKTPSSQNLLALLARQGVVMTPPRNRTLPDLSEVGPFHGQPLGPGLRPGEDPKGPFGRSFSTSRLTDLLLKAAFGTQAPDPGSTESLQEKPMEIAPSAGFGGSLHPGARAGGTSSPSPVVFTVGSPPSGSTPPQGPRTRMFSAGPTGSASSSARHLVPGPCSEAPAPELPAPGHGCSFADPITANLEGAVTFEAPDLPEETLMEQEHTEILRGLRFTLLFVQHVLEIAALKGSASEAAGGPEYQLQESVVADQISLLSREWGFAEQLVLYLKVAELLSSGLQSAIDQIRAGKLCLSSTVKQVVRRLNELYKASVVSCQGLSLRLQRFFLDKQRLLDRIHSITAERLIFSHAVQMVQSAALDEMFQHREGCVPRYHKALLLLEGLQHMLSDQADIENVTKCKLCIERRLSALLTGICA

SMILES	assay	conditions	remaining activity [%]
O=C(Nc1cnn(-c2csc(C(=O)NC3COC3)c2)c1)Nc1c(F)cccc1Cl		5 µM	93.9
O=C(NCCCNc1nc(Nc2cccc(NC(=O)N3CCCC3)c2)ncc1C1CC1)C1CCC1	radiometric	1 µM	17
Cc1sc(C(=O)NC2COC2)cc1-n1cc(NC(=O)Nc2c(F)cccc2Cl)cn1		10 µM	77.3
Cc1ccc(C(=O)Nc2ccc(CN3CCN(C)CC3)c(C(F)(F)F)c2)cc1C#Cc1cnc2cccnn12		23.5 nM	76
COc1cc(Nc2cnc(C#N)c(O[C@H](C)CN(C)C)n2)ncc1-c1cnn(C)c1	radiometric	1 µM	60
Cc1nn(CC(F)(F)F)cc1Nc1nccc(NCc2ccc(S(N)(=O)=O)cc2)n1	radiometric	1 µM	99
CC(C)(O)[C@H]1CC[C@H](Nc2ccc3ncc(-c4cccc(C(F)(F)F)c4)n3n2)CC1		1 µM	96.2
COc1cc(Cl)c(C(=O)N[C@@H](CN[C@H]2CC[C@@H](N)CC2)Cc2ccc(C#N)cc2)cc1-c1ccc(CN[C@H](C)c2ccc(C)cc2)o1		1 µM	95
